The subject of test [1] is NB-4. Description: Antiproliferative activity against human NB4 cells assessed as decrease in cell viability at 1 uM after 96 hrs by trypan blue exclusion test. The class given is functional, cell-based. The method, boiled down:
(§1)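 Log-phase NB4 cells at 0.5 × 10⁶ cells/ml were exposed to test agent alone or combined with 1 µM retinoic acid for 24, 48, 72 and 96 h. At each time point, aliquots were stained with 0.2% trypan blue, and viable and dead cells were counted on a hematocytometer.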

Test [2] is described as follows: Cell cycle arrest at G0/G1 phase in human NB4 cells at 1 uM by flow cytometry. In kind it is functional, cell-based. To be noted: NB-4.
The nature of test [3]: Antiproliferative activity against human NB4 cells assessed as cell growth inhibition after 48 hrs by XTT assay. The class given is functional, cell-based. The note with it: NB-4, 48 h. The method, boiled down: (§2)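 NB4 grown in RPMI 1640 with 10% FBS and penicillin/streptomycin, A549 and MCF-7 in DMEM, all at 37 °C and 5% CO2. Cells seeded at 1.5∙10⁴ (NB4) or 1.0∙10⁴ (A549, MCF-7) per well. Adherent lines dosed 24 h after plating, NB4 shortly after. Triplicate concentrations from 0.1 to 100, DMSO control at 0.5% v/v. After 48 h exposure, XTT added for 2 h. A450 minus A690 read, GI50 reported with SE.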
A general note: Tetrazolium assays rely on reduction of a dye to a coloured formazan, in cell work by metabolically active cells.

Test [4] has as its system A549. Description: Antiproliferative activity against human A549 cells assessed as cell growth inhibition after 48 hrs by XTT assay. The class given is functional, cell-based. To be noted: A549, 48 h. The essentials:
as §2

The test system of test [5] is MCF7. Description: Antiproliferative activity against human MCF7 cells assessed as cell growth inhibition after 48 hrs by XTT assay. The class given is functional, cell-based. The note with it: MCF7, 48 h. The essentials: as §2
Test [6] relates to NB-4. Description: Induction of cell death in human NB4 cells assessed as elevated sub-G1 population at 10 uM after 48 hrs by flow cytometry. The class given is functional, cell-based. The method, boiled down: (§3)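 Cells seeded in 6-well plates at 1∙10⁶ (NB4) or 0.45∙10⁶ (A549, MCF-7) per well. Treated for 48 h at 10 (NB4, MCF-7), 20 and 30 (A549), or, for NB4, a lower 5; DMSO solvent control. Cell cycle phase distribution and sub-G1 measured by flow cytometry. Mean of two independent experiments.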
Background: A flow cytometer gives signals particle by particle.

The nature of test [7]: Induction of apoptosis in human NB4 cells assessed as cell death at 5 uM after 24 hrs by annexin V binding assay. In kind it is functional, NB-4. The essentials:
(§4)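 NB4 acute promyelocytic leukemia cells were grown in RPMI 1640 + GlutaMAX with 10% FBS and penicillin/streptomycin at 37 °C under 5% CO₂. Cells were seeded in 6-well plates at 1∙10⁶ per well and treated for 24 and 48 h; DMSO served as the solvent control. Apoptotic cells were quantified by annexin V binding. Values are the mean of two independent experiments.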

Test [8] is described as follows: Cell cycle arrest in human NB4 cells assessed as increase in cell population at S phase at 5 uM after 48 hrs by flow cytometry. In kind it is functional, cell-based. To be noted: NB-4. The method, boiled down: as §3
The test system of test [9] is MCF7. Description: Cell cycle arrest in human MCF7 cells assessed as increase in cell population at G2/M phase at 10 uM after 48 hrs by flow cytometry. The class given is functional, cell-based. The essentials: as §3
The subject of test [10] is A549. Description: Cell cycle arrest in human A549 cells assessed as increase in cell population at S phase at 30 uM after 48 hrs by flow cytometry. The class given is functional, cell-based. The essentials: as §3
For test [11], the system named is A549. Description: Induction of apoptosis in human A549 cells at 20 to 30 uM after 24 to 48 hrs by annexin V binding assay. The class given is functional, cell-based. The method, boiled down: (§5)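 Cells seeded in 6-well plates at 1∙10⁶ (NB4) or 0.45∙10⁶ (A549, MCF-7) per well. Treated at 5 (NB4), 20 and 30 (A549) or 10 (MCF-7). Apoptotic cell percentage measured by annexin V binding after 24 and 48 h. Mean of two independent experiments.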

Test [12] has as its system A549. Put plainly: Cell cycle arrest in human A549 cells assessed as slight increase in cell population at S phase at 20 uM after 48 hrs by flow cytometry. In kind it is functional, cell-based. The method, boiled down:
as §3

The subject of test [13] is MCF7. Description: Cell cycle arrest in human MCF7 cells assessed as increase in cell population at S phase at 10 uM after 48 hrs by flow cytometry. The class given is functional, cell-based. The essentials:
as §3

The test system of test [14] is A549. Description: Cell cycle arrest in human A549 cells assessed as slight increase in cell accumulation at G2/M phase at 20 uM after 48 hrs by flow cytometry. In kind it is functional, cell-based. The method, boiled down:
as §3

A short description of test [15]: Induction of apoptosis in human NB4 cells assessed as cell death. In kind it is functional, NB-4. The method, boiled down: as §4
The subject of test [16] is NB-4. Put plainly: Acceleration of RA-induced granulocytic differentiation in human NB4 cells in presence of all-trans retinoic acid relative to control. In kind it is functional.
Test [17] concerns MCF7. Description: Induction of apoptosis in human MCF7 cells at 10 uM after 24 to 48 hrs by annexin V binding assay. In kind it is functional, cell-based. The method, boiled down:
as §5

The nature of test [18]: Cell cycle arrest in human NB4 cells assessed as increase in cell population at G2/M phase at 5 uM after 48 hrs by flow cytometry. In kind it is functional, cell-based. To be noted: NB-4. The essentials:
as §3

For test [19], the system named is NB-4. Put plainly: Induction of apoptosis in human NB4 cells at 5 uM after 24 to 48 hrs by annexin V binding assay. In kind it is functional, cell-based. The essentials:
as §5

Test [20] can be described thus: Cell cycle arrest in human NB4 cells assessed as accumulation of cells at G0/G1 phase at 1 uM after 24 hrs by flow cytometry in presence of 1 uM all-trans retinoic acid. The note with it: NB-4. In kind it is functional, cell-based.
Test [21] relates to NB-4. Description: Induction of granulocytic differentiation in human NB4 cells at 1 uM after 24 to 96 hrs by NBT assay. In kind it is functional, cell-based. The essentials: (§6)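 NB4 cells were treated with agent, 1 µM retinoic acid, or both, for 24–96 h. Differentiation was scored as reduction of NBT to formazan after PMA stimulation. NBT-positive cells were counted in 5 non-overlapping fields at ×400 and averaged per field. Three independent experiments; mean ± SD.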

Test [22] has as its system NB-4. Description: Acceleration of RA-induced granulocytic differentiation in human NB4 cells at 1 uM after 24 to 96 hrs by NBT assay in presence of 1 uM all-trans retinoic acid relative to control. In kind it is functional. The essentials: as §6
Test [23] concerns NB-4. Put plainly: Acceleration of RA-induced granulocytic differentiation in human NB4 cells at 1 uM after 48 hrs by CD11b assay in presence of 1 uM all-trans retinoic acid (reference value: 79.9%). In kind it is functional.
Test [24] concerns NB-4. Put plainly: Induction of granulocytic differentiation in human NB4 cells at 1 uM after 48 hrs by CD11b assay (reference value: 8.5%). The class given is functional.
The test system of test [25] is NB-4. Put plainly: Antiproliferative activity against human NB4 cells assessed as decrease in cell viability at 1uM in presence of 1 uM all-trans retinoic acid after 96 hrs by trypan blue exclusion test. In kind it is functional, cell-based. The essentials:
as §1

Test [26] can be described thus: Cell cycle arrest in human NB4 cells assessed as increase in cell population at G0/G1 phase at 5 uM after 48 hrs by flow cytometry. In kind it is functional, cell-based. To be noted: NB-4. The method, boiled down:
as §3

This passage reports Activity, IC50 and inhibition results from ChEMBL document CHEMBL3421532, “Synthesis and antiproliferative activity of α-branched α,β-unsaturated ketones in human hematological and solid cancer cell lines” (Eur J Med Chem, 2015).

One may read the IC50 as the concentration that gives 50% inhibition.

Activity calls are given as the source filed them. The calls are words filed in the database; no cut-off is given here.

As to `CC1=C(/C=C/C(C)=C/C=C/C(C)=C/C(=O)O)C(C)(C)CCC1`, the result in test [1] was Active. Moreover, the Activity in test [2] amounted to 17.3%.

For `CC(=O)OC/C(=C\c1ccccc1F)C(=O)c1ccccc1`, the results for the IC50 in test [3], in test [4] and in [5] were 5.8 µM, 68.7 µM and 14.6 µM, respectively. For the same compound, the result in [6] and in test [8] was Active. The Activity in test [7] is reported as above 50%.

Regarding `COc1ccc(C(=O)/C(=C/c2ccccc2Cl)COC(=O)c2ccccc2)cc1`, the outcome in test [9], in test [10], in test [11], in [12], in test [13] and in [14] was Active. Besides, the IC50 in test [3] turned out to be 7 µM; in test [4] it was 20.1 µM; in [5], 9 µM.

With `C=C(C(=O)c1ccc(OC)cc1)C(OC(=O)c1ccccc1)c1ccc([N+](=O)[O-])cc1[N+](=O)[O-]` (configuration not stated), the results for the IC50 in [3], in [4] and in test [5] were 10 µM, 13 µM and above 100 µM, respectively. Moreover, the outcome in [14] was Active.

For the compound `C=C(C(=O)c1ccc(OC)cc1)C(OC(C)=O)c1ccc(Cl)cc1Cl` (configuration not stated), the result in test [9], in test [10], in test [11], in [6], in [12] and in [8] was Active. For the same compound, the result in test [13] and in test [14] was Active. The IC50 was 5.4 µM in test [3], 17.6 µM in test [4] and 8.3 µM in test [5]. Moreover, in test [7], the Activity is recorded as above 50%.

For `O=[As][As+](=O)[O-]` (configuration not stated) [ARSENIC TRIOXIDE], the Activity in test [15] turned out to be 27%.

For the compound `C=C(C(=O)c1ccc(OC)cc1)C(OC(C)=O)c1c(F)c(F)c(F)c(F)c1F` (configuration not stated), the result in test [9], in test [10], in [11], in [12], in [13] and in [14] was Active. Further, the IC50 is 12.6 µM in test [3], 14.8 µM in test [4] and 6.7 µM in test [5].

Turning to `O=C(/C=C/c1cccc(S(=O)(=O)Nc2ccccc2)c1)NO` [BELINOSTAT], the figures for the Activity in [16] and in test [15] were 13% and 20%, respectively.

With `CC(=O)OC/C(=C\c1ccc(Cl)cc1Cl)C(=O)c1ccccc1`, the outcome in test [9] and in [13] was Active. Also, the figures for the IC50 in test [3], in test [4] and in test [5] were 6.6 µM, 97 µM and 8.7 µM, respectively.

With `CCN(CC)C/C(=C\c1ccc([N+](=O)[O-])cc1)C(=O)c1ccc(OC)cc1`, the result in test [9], in test [6], in test [17], in [8] and in test [13] was Active. The IC50 in [3] turned out to be 1.2 µM; in [4], 22 µM; in test [5] it was 4.3 µM.

Regarding `C=C(C(=O)c1ccc(OC)cc1)C(O)c1ccc([N+](=O)[O-])cc1` (configuration not stated), the outcome in test [18], in [9], in test [6] and in test [13] was Active. Moreover, the figures for the IC50 in test [3], in test [4] and in test [5] were 5.4 µM, 23.8 µM and 11 µM, respectively.

As for `COc1ccc(C(=O)/C(=C/c2ccc([N+](=O)[O-])cc2)CC(C)C)cc1`, the outcome in test [19], in [21] and in test [2] was inactive. For the same compound, the Activity in test [20] was 18.2%; in test [22] it was 8%; in [23], 87.9%; in [24], 9.5%. The inhibition entry in test [1] was “Active”. The half-inhibitory concentration (IC50) in [3] is 0.6 µM; in test [4], above 100 µM; in [5], above 100 µM. Besides, the result in test [6], in test [25] and in test [26] was Active.

On to `C=C(C(=O)c1ccc(OC)cc1OC)C(OC(C)=O)c1ccc([N+](=O)[O-])cc1` (configuration not stated), for which the half-maximal inhibitory concentration (IC50) worked out at 5 µM in test [3], 43.5 µM in test [4] and 10.4 µM in test [5]. Besides, the result in test [6] and in test [8] was Active. The Activity in test [7] is given as above 50%.

As for `C=C(C/C(=C\c1ccc(OC(=O)c2ccccc2)cc1)C(=O)c1ccc(OC)cc1)C(=O)c1ccc(OC)cc1`, the result in test [18] and in test [6] was Active. Besides, the IC50 in test [3] is 6.7 µM; in [4], above 100 µM; in test [5], above 100 µM.

For the compound `COc1cc2nc(N3CCCN(C)CC3)nc(NC3CCN(Cc4ccccc4)CC3)c2cc1OC`, the Activity in [16] is 10%.

Consider `COc1cccc2c1C(=O)c1c(O)c3c(c(O)c1C2=O)C[C@@](O)(C(=O)CO)C[C@@H]3O[C@H]1C[C@H](N)[C@H](O)[C@H](C)O1` [DOXORUBICIN], for which, in [15], the Activity amounted to 80%.
